Reference: ChEMBL document CHEMBL1154089, “Novel N-(3-carboxyl-9-benzyl-beta-carboline-1-yl)ethylamino acids: synthesis, anti-tumor evaluation, intercalating determination, 3D QSAR analysis and docking investigation” (Eur J Med Chem, 2009)

Assays:
[1] = test system: CCRF S-180; assay: Antitumor activity against mouse S180 cells xenografted in ICR mouse assessed as decrease in tumor weight at 89 umol/kg, ip administered 24 hrs after tumor implantation once daily for 7 consecutive days measured after 24 hrs last post dose; format: functional
In short: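 Male ICR mice, 10–12 weeks old. Solid tumors from 1 × 10^7 viable S180 ascites cells in 0.2 ml 0.9% saline, injected s.c. at the right armpit. Random allocation at 24 h, 12 per group. Dosed i.p. daily in 0.2 ml 0.9% saline for 7 days. Saline-only negative control; cytarabine 89 µmol/kg positive control. Tumors excised and weighed 24 h after the last dose. ANOVA used for statistics.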

[2] = Cytotoxicity against human MES-SA cells after 48 hrs by MTT assay; format: functional, cell-based
In short: (§1)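 Cells grown in DMEM or RPMI-1640 with 10% FBS plus penicillin/streptomycin. Seeded at 5 × 10^4 cells/ml and given 4 h at 37 °C in 5% CO2 before the medium was replaced with compound (0.1–400 µM, DMSO vehicle; vehicle control 1% DMSO). After 48 h, MTT added (final 0.5 mg/ml) for 4 h. Formazan dissolved in DMSO and read at 570 nm. IC50 is the concentration giving 50% growth inhibition.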

[3] = test system: Mus musculus; assay: Toxicity in ICR mouse assessed as death at > 500 mg/kg, ip after 7 days; format: organism-based; design: dose 500 mg/kg, route intraperitoneal; settings: in vivo, 168 h
In short: (§2)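 Mice fasted overnight with free access to water, then given a single i.p. injection of 150, 300 or 500 mg/kg in 0.2 ml of 0.9% saline. Groups of 12 (six male, six female). Animals were watched continuously for up to 7 days for abnormal behaviour (tremor, twitch, jumping, tetanus, supination) or death. They were sacrificed on day 7, and heart, liver and kidneys were checked macroscopically. LD50 was estimated graphically.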

[4] = test system: HeLa; assay: Cytotoxicity against human HeLa cells after 48 hrs by MTT assay; format: functional, cell-based; in short: as §1
[5] = test system: Mus musculus; assay: Toxicity in ICR mouse assessed as jumping at > 500 mg/kg, ip after 7 days; format: organism-based; design: dose 500 mg/kg, route intraperitoneal; settings: in vivo, 168 h; in short: as §2
[6] = test system: Mus musculus; assay: Toxicity in ICR mouse assessed as tetanus at > 500 mg/kg, ip after 7 days; format: organism-based; design: dose 500 mg/kg, route intraperitoneal; settings: in vivo, 168 h; in short: as §2
[7] = test system: Mus musculus; assay: Toxicity in ICR mouse assessed as kidneys necropsy at > 500 mg/kg, ip after 7 days; format: organism-based, Kidney; design: dose 500 mg/kg, route intraperitoneal; settings: in vivo, 168 h; in short: as §2
[8] = test system: Mus musculus; assay: Toxicity in mouse S180 cells xenografted in ICR mouse assessed as increase in body weight at 89 umol/kg, ip administered 24 hrs after tumor implantation once daily for 7 consecutive days measured after 24 hrs last post dose; format: organism-based, CCRF S-180; settings: in vivo
In short: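 S180-bearing male ICR mice, n = 12 per group, given 89 µmol/kg i.p. daily in 0.2 ml 0.9% saline for 7 days, starting 24 h after s.c. implantation. Animals weighed daily. Result expressed as body-weight increase from the start of treatment, in g, mean ± SD.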

[9] = test system: Mus musculus; assay: Toxicity in ICR mouse assessed as tremor at > 500 mg/kg, ip after 7 days; format: organism-based; design: dose 500 mg/kg, route intraperitoneal; settings: in vivo, 168 h; in short: as §2
[10] = test system: HepG2; assay: Cytotoxicity against human HepG2 cells after 48 hrs by MTT assay; format: functional, cell-based; settings: HepG2, 48 h; in short: as §1
[11] = test system: Mus musculus; assay: Toxicity in ICR mouse assessed as supination at > 500 mg/kg, ip after 7 days; format: organism-based; design: dose 500 mg/kg, route intraperitoneal; settings: in vivo, 168 h; in short: as §2
[12] = test system: HL-60; assay: Cytotoxicity against human HL60 cells after 48 hrs by MTT assay; format: functional, cell-based; settings: HL-60, 48 h; in short: as §1
[13] = test system: Mus musculus; assay: Toxicity in ICR mouse assessed as heart necropsy at > 500 mg/kg, ip after 7 days; format: organism-based; design: dose 500 mg/kg, route intraperitoneal; settings: in vivo, 168 h; in short: as §2
[14] = Cytotoxicity against human H1299 cells after 48 hrs by MTT assay; format: functional, cell-based; settings: NCI-H1299, 48 h; in short: as §1
[15] = test system: Mus musculus; assay: Toxicity in ICR mouse assessed as liver necropsy at > 500 mg/kg, ip after 7 days; format: organism-based; design: dose 500 mg/kg, route intraperitoneal; settings: in vivo, 168 h; in short: as §2
[16] = test system: Mus musculus; assay: Toxicity in mouse S180 cells xenografted in ICR mouse assessed as spleen index at 89 umol/kg, ip administered 24 hrs after tumor implantation once daily for 7 consecutive days measured after 24 hrs last post dose; format: organism-based, CCRF S-180; settings: in vivo
In short: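 S180-bearing male ICR mice (n = 12) received 89 µmol/kg i.p. daily in 0.2 ml saline for 7 days. Killed under ether 24 h after the last dose; spleens excised and weighed. Spleen index given as mean ± SD, […] body weight.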

[17] = test system: Mus musculus; assay: Toxicity in ICR mouse assessed as twitch at > 500 mg/kg, ip after 7 days; format: organism-based; design: dose 500 mg/kg, route intraperitoneal; settings: in vivo, 168 h; in short: as §2
[18] = test system: CCRF S-180; assay: Antitumor activity against mouse S180 cells xenografted in ICR mouse assessed as inhibition of tumor growth at 89 umol/kg, ip administered 24 hrs after tumor implantation once daily for 7 consecutive days measured after 24 hrs last post dose; format: functional; settings: CCRF S-180, ip
In short: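 S180 solid tumors in male ICR mice (10–12 weeks), 1 × 10^7 cells s.c. at the right armpit. Mice randomized at 24 h, n = 12 per group, and dosed i.p. daily in 0.2 ml 0.9% saline for 7 days. Tumors weighed 24 h after the final dose. Inhibition (%) = [(A − B)/A] × 100, where A is the mean tumor weight of saline controls and B is the mean of the treated group.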

SMILES	Activity [1] [g]	IC50 [2] [µM]	Activity [3]	IC50 [4] [µM]	Activity [5]	Activity [6]	Activity [7]	Activity [8] [g]	Activity [9]	IC50 [10] [µM]	Activity [11]	IC50 [12] [µM]	Activity [13]	IC50 [14] [µM]	Activity [15]	Activity [16] [mg/g]	Activity [17]	inhibition in vivo at 89 µmol/kg [18] [%]
N=C(N)NCCC[C@H](NCCc1nc(C(=O)O)cc2c3ccccc3n(Cc3ccccc3)c12)C(=O)O	1.03	68.2	Non-toxic	259	Non-toxic	Non-toxic	Non-toxic	11.19	Non-toxic	161	Non-toxic	40.9	Non-toxic	86.4	Non-toxic	12.7	Non-toxic	37.7
CSCC[C@H](NCCc1nc(C(=O)O)cc2c3ccccc3n(Cc3ccccc3)c12)C(=O)O	1.63	86.4	–	26.5	–	–	–	9.12	–	108	–	182	–	100	–	11.8	–	1.5
O=C(O)C[C@H](NCCc1nc(C(=O)O)cc2c3ccccc3n(Cc3ccccc3)c12)C(=O)O	1.08	13	Non-toxic	99.3	Non-toxic	Non-toxic	Non-toxic	10.11	Non-toxic	114	Non-toxic	43.2	Non-toxic	69	Non-toxic	13	Non-toxic	34.7
CC(C)[C@@H](NCCc1nc(C(=O)O)cc2c3ccccc3n(Cc3ccccc3)c12)C(=O)O	0.76	175	–	290	–	–	–	10.23	–	> 400	–	> 400	–	199	–	10.2	–	53.8
O=C(O)c1cc2c3ccccc3n(Cc3ccccc3)c2c(CCN[C@@H](CO)C(=O)O)n1	1.07	136	–	210	–	–	–	11.46	–	174	–	23.5	–	83.8	–	10.5	–	35.3
O=C(O)CNCCc1nc(C(=O)O)cc2c3ccccc3n(Cc3ccccc3)c12	1.47	178	Non-toxic	> 400	Non-toxic	Non-toxic	Non-toxic	11.34	Non-toxic	> 400	Non-toxic	> 400	Non-toxic	75.6	Non-toxic	13.1	Non-toxic	11
O=C(O)c1cc2c3ccccc3n(Cc3ccccc3)c2c(CCN[C@@H](Cc2ccc(O)cc2)C(=O)O)n1	0.85	59.3	Non-toxic	209	Non-toxic	Non-toxic	Non-toxic	13.62	Non-toxic	127	Non-toxic	24	Non-toxic	72.5	Non-toxic	13.6	Non-toxic	48.6
O=C(O)c1cc2c3ccccc3n(Cc3ccccc3)c2c(CCN2C(=O)CCC2C(=O)O)n1 (stereo not given)	0.94	45.9	–	> 400	–	–	–	12.24	–	> 400	–	112	–	97.6	–	12.2	–	43
O=C(O)c1cc2c3ccccc3n(Cc3ccccc3)c2c(CCN[C@@H](Cc2c[nH]c3ccccc23)C(=O)O)n1	0.85	11.7	–	393	–	–	–	11.67	–	107	–	102	–	57.3	–	11.7	–	47.2
Nc1ccn([C@@H]2O[C@H](CO)[C@@H](O)[C@@H]2O)c(=O)n1 [CYTARABINE]	0.74	–	–	–	–	–	–	–	–	–	–	–	–	–	–	–	–	54.8
O=C(O)c1cc2c3ccccc3n(Cc3ccccc3)c2c(CCN[C@@H](Cc2ccccc2)C(=O)O)n1	1.56	11	Non-toxic	51.7	Non-toxic	Non-toxic	Non-toxic	9.74	Non-toxic	114	Non-toxic	31.8	Non-toxic	59.3	Non-toxic	14.4	Non-toxic	5.2
CC[C@H](C)[C@H](NCCc1nc(C(=O)O)cc2c3ccccc3n(Cc3ccccc3)c12)C(=O)O	1.62	181	Non-toxic	200	Non-toxic	Non-toxic	Non-toxic	13.56	Non-toxic	254	Non-toxic	33.2	Non-toxic	69	Non-toxic	13.6	Non-toxic	1.6
C[C@@H](O)[C@H](NCCc1nc(C(=O)O)cc2c3ccccc3n(Cc3ccccc3)c12)C(=O)O	2.12	218	Non-toxic	221	Non-toxic	Non-toxic	Non-toxic	11.37	Non-toxic	> 400	Non-toxic	50.4	Non-toxic	86.4	Non-toxic	11.4	Non-toxic	-29.1
O=C(O)c1cc2c3ccccc3n(Cc3ccccc3)c2c(CCN[C@@H](Cc2c[nH]cn2)C(=O)O)n1	1.49	14.5	–	136	–	–	–	11.87	–	70.7	–	160	–	20	–	11.9	–	9.7
CC(C)C[C@H](NCCc1nc(C(=O)O)cc2c3ccccc3n(Cc3ccccc3)c12)C(=O)O	1.51	71.2	–	189	–	–	–	9.04	–	176	–	45.2	–	69.9	–	10.9	–	8.7
O=C(O)c1cc2c3ccccc3n(Cc3ccccc3)c2c(CCN2CCC[C@H]2C(=O)O)n1	1.53	55.2	–	161	–	–	–	12.07	–	107	–	28.4	–	75.5	–	12.1	–	7.2
